Assay outcomes: PubChem, Sanford-Burnham Center for Chemical Genomics
eIF4H inh = human eIF4H binding inhibitors, primary screen, translation initiation inhibitor project, biochemical, uHTS, fluorescence polarization | 290,000 compounds, 0.94% hits | AID 2012, 2009 | eIF4H fluorescence polarization binding assay | Eukaryotic translation initiation factor 4H (Homo sapiens), Q15056 | inhibition, % at 35 µM;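 further: calls also rest on retests at 20 µM and on dose response follow-up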
SKN-1 inh = suppressors of acrylamide-induced Pgst-4::GFP reporter in worms, primary screen, SKN-1 inhibitor project, whole organism, uHTS, GFP/RFP fluorescence ratio, strain VP596. inhibition, % at 21.8 µM. C. elegans VP596 Pgst-4::GFP/RFP ratio, 24 h. AID 624304, 2012. 360,000 compounds, 0.49% hits;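 active means interference check ratio from 0.5 to 1.5 plus GFP to RFP signal ratio inhibition reaching or exceeding a fixed threshold, cut at about 30% in these data, passing the limit was not always enough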
MLLE-PAM2 inh = inhibitors of PABP1 MLLE–PAM2 peptide binding, primary screen, biochemical, fluorescence polarization, FITC-PAM2, GST-MLLE; Polyadenylate-binding protein 1 (Homo sapiens), P11940; inhibition, % at 20 µM; 360,000 compounds, 0.36% hits; AID 588489, 2011; in the data active means inhibition above about 35%, passing the limit was not always enough;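 further: plate controls were DMSO wells with GST-MLLE for no effect and wells lacking GST-MLLE protein for full effect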
Target sequence (P11940 whole entry, looked up): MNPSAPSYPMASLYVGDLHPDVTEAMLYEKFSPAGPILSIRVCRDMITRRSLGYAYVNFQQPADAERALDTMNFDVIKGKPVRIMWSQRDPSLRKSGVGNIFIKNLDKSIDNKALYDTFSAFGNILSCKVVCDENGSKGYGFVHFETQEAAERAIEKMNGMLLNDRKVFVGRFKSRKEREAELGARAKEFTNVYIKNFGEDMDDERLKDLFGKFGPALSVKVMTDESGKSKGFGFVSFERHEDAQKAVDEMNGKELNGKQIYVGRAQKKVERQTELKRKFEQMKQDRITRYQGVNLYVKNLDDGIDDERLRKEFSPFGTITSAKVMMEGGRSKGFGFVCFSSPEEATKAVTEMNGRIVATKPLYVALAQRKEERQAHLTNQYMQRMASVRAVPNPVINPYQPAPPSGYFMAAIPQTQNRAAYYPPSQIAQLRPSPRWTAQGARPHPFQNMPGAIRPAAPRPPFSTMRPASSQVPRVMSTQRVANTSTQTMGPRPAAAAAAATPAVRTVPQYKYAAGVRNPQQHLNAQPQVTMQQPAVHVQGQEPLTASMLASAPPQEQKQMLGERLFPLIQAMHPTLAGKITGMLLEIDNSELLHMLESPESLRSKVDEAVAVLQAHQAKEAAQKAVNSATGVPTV
PABP polyA inh = PABP poly(A) RNA binding inhibitors, primary screen, biochemical, fluorescence polarization, uHTS. 290,000 compounds, 1% hits. AID 2014, 2009. calls only at 35 µM;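 further: calls also rest on retests at 20 µM and on dose response follow-up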
MT1-MMP act inh = blockers of MT1-MMP proenzyme processing, primary screen, HT1080 RFP-PRO-GFP cells, GFP/RFP fluorescence. GFP/RFP ratio change, % at 20 µM. 360,000 compounds, 0.061% hits. Matrix metalloproteinase-14 (Homo sapiens), P50281. GFP/RFP ratio fluorescence, overnight; percent of plate control window, DMSO zero;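 active means GFP/RFP ratio change of at least 30% with cell ATP level not reduced by more than half and red fluorescence within 50% of control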
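Assay system: RFP-PRO-GFP reporter HT1080 cells; read-out basis: GFP/RFP fluorescence ratio; benchmarks: DMSO wells and RFP-L50D-GFP cells; doses: 20 µM single dose, 1% DMSO; schedule: overnight cell settling, then overnight compound exposure, 37 °C, 5% CO2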
The depositor's hits bear a star; i = inactive; ? = inconclusive; nt = not tested or not shown; + = active, no number. An excerpt weighted towards active compounds, which were near 1.8% of everything screened. Unless noted, how the calls were made is not given here.

SMILES	eIF4H inh	SKN-1 inh	MLLE-PAM2 inh	PABP polyA inh	MT1-MMP act inh
Clc1ncc(CSc2ccccc2)s1	-3	39*	21	i	0
CC(N)c1csc(Nc2ncccn2)n1 (stereo unspecified)	nt	-20	3	nt	2
CS(=O)(=O)c1ccc(Cl)c(NC(=O)CSc2nnc3n2CCCCC3)c1	nt	2	2	nt	0
O=C(CS(=O)(=O)c1ccccc1)Nc1nnc(Cc2ccccc2)s1	-11	8	26	i	-3
Cc1oc(-c2ccc(-c3ccccc3)cc2)nc1CN(C)C1CCOC1 (stereo unspecified)	0	65*	-13	i	1
COc1cc(F)ccc1S(=O)(=O)N1CCN(Cc2ccccc2)CC1	-5	-1	-3	i	1
Cc1ccc(CNC(=O)c2cc3c(=O)n4ccccc4nc3n(Cc3ccco3)c2=N)cc1	56*	-16	-7	+	-6
Cc1ccc(OCC(=O)NNC(=O)C2CC(=O)N(c3ccc4c(c3)OCCO4)C2)cc1 (stereo unspecified)	nt	7	2	nt	4
CNC(=O)COC(=O)c1ccc2c(c1)NC(=O)C1CCCN21 (stereo unspecified)	0	nt	nt	i	nt
COc1cc2c(cc1OC)CN(C(=O)CCN1C(=O)C3CCCCC3C1=O)CC2 (stereo unspecified)	6.2*	-5	5	+	0
Cc1ccc(-n2ccnc(SCC(=O)NC3CCCCC3)c2=O)cc1F	nt	7	41*	nt	-9
O=C1CCC(C(=O)Nc2cc(C(F)(F)F)ccc2-n2cncn2)=NN1	-8	12	-11	i	-7
CCC(=O)Nc1ccc(C(=O)Nc2cccnc2)cc1	52*	17	-12	+	4
S=c1[nH]cc2cnccn12	nt	2	70*	nt	0
CCOc1ccc(C(=O)NCC(=O)OCC(=O)N(C)CC(=O)Nc2ccccc2CC)cc1OCC	nt	-27	3	nt	-2
O=c1nc(/C=C/c2ccc(-c3ccc(F)cc3)o2)cc(C(F)(F)F)[nH]1	127	nt	nt	+	nt
CC(C)(C)c1ccc2c(c1)OC(C(=O)N/N=C\c1ccccn1)CO2 (stereo unspecified)	7	-16	-5	i	16
O=C(CSc1nccn(-c2ccc(Br)cc2)c1=O)NC1CCCC1	nt	9	45*	nt	1
N#Cc1ccc(CN2CCN(C(=O)c3cc(C4CC4)nn3-c3ccccc3)CC2)cc1	nt	38*	-10	nt	3
CC(C)N(CCNC(=O)c1ccc(CS(=O)(=O)c2c(Cl)cccc2Cl)o1)Cc1ccccc1	-16	15	1	i	-3
Cc1nc(S/C(=C/c2ccc(-c3cc(Cl)ccc3C)o2)C(=O)O)n[nH]1	60	17	-12	+	-9
Oc1cc(-n2cccn2)c(O)cc1-n1cccn1	-7	20	47*	i	4
CN(Cc1ccc(F)cc1)C(=O)c1sccc1-c1ccccc1	15	9	6	+	-3
COc1ccc(S(=O)(=O)NC2CC(=O)N(c3cccc(F)c3)C2)cc1OC (stereo unspecified)	nt	7	2	nt	0
Cc1ccc2c(Cl)cc(Cl)c(OCC(=O)NCc3ccco3)c2n1	98*	nt	nt	+	nt
N#Cc1ccccc1OCC(O)CS(=O)(=O)c1ccccc1 (stereo unspecified)	3	53*	-9	i	1
COc1cc(OC)cc(C(=O)NCC2CCCN(C(=O)c3csc(C)n3)C2)c1 (stereo unspecified)	-6	-8	8	i	2
O=C(/C=C/Nc1ccccc1F)c1cccs1	-1	85*	-107	i	-5
COc1ccc(OC)c(NC(=O)C(C#N)=Cc2ccco2)c1	nt	2	-17	nt	-7
CC(C)(C)CN1CCNC(=O)C1CC(=O)NCCc1ccccc1C(F)(F)F (stereo unspecified)	4	1	8	i	-3
